Assay outcomes from PubChem.
M1 PAM parental: M1 PAM counterscreen hit in parental CHO-K1 cells; ATP EC20, Fluo-8 calcium fluorescence; 0% at ATP EC20, 100% at ATP max; activation, % at 3 µM; 0.02% of 360,000 active;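 active means activation above the run cutoff, the mean activation of all test compounds plus 3 SD, cut at about 40% in these data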;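 further: peak over basal fluorescence ratio in a 140 s read after ATP addition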
CHO-K1 Ca antag: M1 antagonist counterscreen hit in parental CHO-K1 cells | 0.6% of 360,000 active | inhibition, % at 3 µM | ATP-induced calcium, Fluo-8 fluorescence | AID 602250;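 active means inhibition above a per-plate cutoff, the plate's mean sample inhibition plus 3 SD, cut at about 24% in these data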;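 further: 0% = DMSO plus EC80 ATP and 100% = DMSO alone without ATP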
CHO parental Ca: counter-screen: ATP calcium response change in parental CHO cells. parental CHO-K1, ATP-induced calcium, Fluo-8 fluorescence. inhibition, % at 5.6 µM. 0.63% of 330,000 active. AID 463079;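 active means inhibition above that plate's mean sample inhibition plus 3 SD, cut at about 26% in these data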;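 further: 0% = ATP-challenged DMSO wells and 100% = DMSO wells without ATP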
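Test system: untransfected parental CHO cell line. Compound: one dose, 5.6 µM nominal. Detection: intracellular calcium via Fluo-8 no-wash fluorescent dye. Measure: % inhibition. Benchmarks: ATP-challenged DMSO wells low, unchallenged DMSO wells high.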
CHO-K1 Ca ag: nonselective activator or artifact in parental CHO-K1 cells | Fluo-8 calcium fluorescence; scaled to maximal ATP response, vehicle zero | AID 602248 | activation, % at 3 µM | 0.48% of 360,000 active; in the data active means activation above about 15%;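 further: untransfected CHO-K1 host cells lacking M1 receptor as counterscreen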
OX1R antag-1: antagonists of human orexin 1 receptor (OX1R) | O43613 | OX1R-expressing cells, FRET antagonist read-out | inhibition, % at 6.6 µM | 1.8% of 330,000 active | AID 485270; in the data active means inhibition mostly above about 38%, no sharp cut-off; inactive means mostly below about 40%;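 further: 0% = agonist challenge alone and 100% = reference antagonist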
Target sequence (O43613 whole entry, looked up): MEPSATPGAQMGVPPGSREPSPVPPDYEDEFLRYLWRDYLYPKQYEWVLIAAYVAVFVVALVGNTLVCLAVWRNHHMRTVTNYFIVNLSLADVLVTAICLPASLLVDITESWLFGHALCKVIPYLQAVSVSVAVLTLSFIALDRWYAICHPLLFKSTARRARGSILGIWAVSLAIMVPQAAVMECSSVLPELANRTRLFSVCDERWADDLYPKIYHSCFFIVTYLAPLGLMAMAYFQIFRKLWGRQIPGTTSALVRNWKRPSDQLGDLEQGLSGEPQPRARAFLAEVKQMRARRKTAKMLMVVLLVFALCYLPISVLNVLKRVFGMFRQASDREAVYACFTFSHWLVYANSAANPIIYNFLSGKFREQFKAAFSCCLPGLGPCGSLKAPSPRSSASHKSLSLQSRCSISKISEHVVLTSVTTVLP
OX1R antag-2: human HCRTR1 antagonism. CHO/OX1R cells, Fluo-8 calcium fluorescence, orexin A. inhibition, % at 5 µM. 0.43% of 330,000 active. AID 434989;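 active means inhibition above its plate's threshold, mean inhibition of all tested compounds on the plate plus 3 SD, cut at about 37% in these data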;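 further: 0% = orexin A challenge wells and 100% = SB-334867-A antagonist wells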
Active calls of the source: *; · = no result shown. Shown are actives, neighbours in structure and some others; about 2.9% of the full set was active somewhere.

SMILES	M1 PAM parental	CHO-K1 Ca antag	CHO parental Ca	CHO-K1 Ca ag	OX1R antag-1	OX1R antag-2
CC(=O)N1C(=O)C2(NCC(C)N2)c2ccccc21 (stereo unspecified)	2.5	-2.7	·	0.2	·	·
CC(C)NS(=O)(=O)c1ccc(NC(=O)C(C)OC(=O)CCC(=O)c2cccs2)cc1 (stereo unspecified)	3.1	-16.2	-3.9	12.3	14.9	-1.1
CCOC(=O)C1=C(O)CSC1=Nc1ccccc1	0.9	7.5	-9.1	-0.6	20.3	-21.4
C1=C(c2ccc(-c3ccccc3)cc2)Nc2ncnn2C1c1ccco1 (stereo unspecified)	-11.1	29.3*	·	38.1*	·	·
CN(C)/C=N/NC(=O)C1Cc2c(ccc3ccccc23)O1 (stereo unspecified)	17.6	-0.2	-9.7	16.0*	6.6	-4.0
CC(c1ccc(O)cc1)(c1ccc(O)cc1)c1ccc(CCBr)cc1	-6.7	6.2	1.6	18.0*	4.9	3.8
CC(OC(=O)C1CC1C)C(=O)Nc1ncc(Cl)cc1Cl (stereo unspecified)	10.9	-6.9	-15.2	0.3	11.6	-8.7
CCC(C)N1CCCC1C(=O)Nc1c(C)cc(C)cc1C (stereo unspecified)	-9.5	25.5*	3.9	-0.7	9.2	-12.5
O=C(Nc1ccc(N2CCCC2)c(Cl)c1)c1ccc([N+](=O)[O-])cc1	2.8	-2.1	3.0	0.2	20.1	-31.5
Cc1ccc(NS(=O)(=O)c2ccc3c(c2)n(C)c(=O)n3C)c(C)c1	25.1	-0.1	-5.8	18.0*	-2.6	-36.5
CC(CCc1ccccc1)NC(=O)C(Cc1ccccc1)NS(=O)(=O)c1cccs1 (stereo unspecified)	5.7	-4.9	-21.3	0.2	37.8*	-18.4
CC(O)CN(CC(C)O)c1ccc2c(c1)Cc1cc([N+](=O)[O-])ccc1-2 (stereo unspecified)	-20.3	59.6*	·	173.6*	·	·
Cc1cc(C)cc(NC(=O)Cn2nnc(C(=O)NCc3ccc(F)cc3)c2N)c1	19.0	-4.2	11.3	0.3	7.1	-2.7
Cc1ccc2nc(SCc3nc4ccccc4c(=O)[nH]3)[nH]c2c1	-15.6	29.2*	-29.4	1.4	32.5	-24.9
CCOc1ccc(S(=O)(=O)n2nc(C)c(S(=O)(=O)N3CCOCC3)c2C)cc1	9.7	-9.9	-3.4	1.2	-2.3	-4.6
CCCNC(=O)Cn1c(=O)/c(=C\c2ccc(-c3ccc([N+](=O)[O-])cc3)o2)s/c1=C\C(=O)C(C)(C)C	6.9	23.0	59.0*	22.6*	11.9	74.8*
COc1ccc(NC(=O)COC(=O)C2CCN(C(=O)c3ccc(Cl)cc3)CC2)c([N+](=O)[O-])c1	7.8	-16.1	-18.2	4.0	37.6*	10.4
O=C1c2ccccc2S(=O)(=O)N1Cc1cccc(S(=O)(=O)N2CCOCC2)c1	0.7	-4.5	-14.6	2.8	16.0	-9.0
CCN1C(=O)[C@H]2[C@@H](c3ccc(-c4ccc(F)cc4)c(OC)c3)N[C@@](CC(C)C)(C(=O)OC)[C@H]2C1=O	·	·	-28.8	·	34.3	-20.6
O=C(Nc1cccc2ncccc12)c1cc(Br)ccc1Cl	3.3	11.8	-26.5	1.1	-8.5	-32.4
O=C(c1ccc2ccccc2c1O)N1CCCCC1	12.8	-5.3	·	4.0	·	·
O=C(NCc1ccco1)C(Cc1ccccc1)NS(=O)(=O)c1cccc2nsnc12 (stereo unspecified)	17.5	-8.2	-21.2	0.0	50.8*	-18.3
CC(=O)N(C)c1ccc(N=NC2C(=O)N(C(N)=S)N=C2C)cc1 (stereo unspecified)	17.0	-2.1	-5.2	-0.3	62.3*	-3.1
CCOC(=O)C1=C(O)CSC1=Nc1ccc(Cl)cc1	-5.8	27.1*	-16.0	-1.0	2.4	-16.4
Cc1ccc(N2CC(C(=O)Nc3nc4ccc(S(C)(=O)=O)cc4s3)CC2=O)cc1 (stereo unspecified)	4.8	-6.3	-20.5	0.4	7.3	-11.3
SMILES	M1 PAM parental	CHO-K1 Ca antag	CHO parental Ca	CHO-K1 Ca ag	OX1R antag-1	OX1R antag-2
CCOC(=O)COc1cc([N+](=O)[O-])cc2cccnc12	3.4	-16.1	-6.4	-0.7	42.0*	1.6
CCOc1ccc(CCNC(=O)CS(=O)Cc2nc(-c3ccccc3C)oc2C)cc1OCC (stereo unspecified)	11.0	-3.7	-24.7	0.3	56.9*	16.0
O=c1ccc2ccc(Oc3ccc([N+](=O)[O-])cc3[N+](=O)[O-])cc2o1	·	·	-9.1	·	85.3*	-10.8
CCOC(=O)C(=O)Nc1cc(C(=O)OC)cc(C(=O)OC)c1	-4.9	2.5	2.1	0.2	20.9	-9.7
O=C(NC1CC(=O)N(c2ccc(F)cc2)C1)C(=O)c1c[nH]c2ccccc12 (stereo unspecified)	13.9	-0.3	1.1	3.8	12.5	-20.8
COc1ccc(CCNC(=O)c2cc3c(=O)n4cccc(C)c4nc3n(CC3CCCO3)c2=N)cc1 (stereo unspecified)	7.4	-5.0	-8.6	1.5	28.8	-24.9
Cc1cc(OCC(=O)Nc2ccncc2)cc(C)c1Cl	-8.5	16.4	43.9*	9.7	-2.8	52.9*
O=C1C2CCCCN2C(=O)N1CCCCN1CCN(c2ccc([N+](=O)[O-])cc2)CC1 (stereo unspecified)	14.0	3.8	10.4	16.2*	35.9	-1.0
CC(C)CN(C(=O)C1CCCO1)C1CCS(=O)(=O)C1 (stereo unspecified)	12.7	-4.1	-9.3	2.0	9.8	4.0
FC(F)(F)c1cnc(NNC(=S)Nc2ccccc2Cl)c(Cl)c1	11.5	7.7	7.8	15.9*	30.2	0.9
C=CCC(O)(CC=C)C(C)N (stereo unspecified)	16.4	-11.8	-7.6	-0.2	6.9	-3.8
COc1cccc(N(CC(=O)NCCSCc2ccco2)S(=O)(=O)c2ccccc2)c1	0.6	-4.8	-12.9	2.8	45.3*	23.1
COc1ccc(CCNC(=O)c2ccccc2C(=O)NCCc2ccc(OC)c(OC)c2)cc1OC	7.2	-2.2	-11.8	2.0	49.8*	-4.3
CCC(C)c1ccc(NC(=S)NCCn2cc(Br)cn2)cc1 (stereo unspecified)	3.8	-12.4	-2.8	4.8	8.4	-27.1
Cc1cccn2c(=O)c3cc(C(=O)NCC4CCCO4)c(=N)n(CCc4ccccc4)c3nc12 (stereo unspecified)	4.6	-2.2	-3.7	1.4	50.9*	-25.7
Cc1cc(CSc2ccccc2)ccc1NC(=O)c1ccc(CN2CCOCC2)cc1	13.9	-6.2	-5.1	6.8	2.7	-3.1
COCCCN1C(=O)C(CC(=O)NCCc2ccccn2)CC(C(=O)N2CCOCC2)=C1C (stereo unspecified)	8.5	-6.6	·	0.6	·	·
Cn1c(=O)[nH]c(=O)c2c1nc(N1CCCCC1)n2C/C=N/Nc1ccc(C(=O)O)cc1	9.6	-16.1	-10.5	-0.2	6.4	-7.6
CCCNC(=O)COC(=O)C1CCN(S(=O)(=O)c2ccc3c(c2)OCCO3)CC1	-2.4	-3.3	8.4	0.7	16.9	-9.3
OCCN(CCO)c1ccc(C(c2ccccc2Cl)c2ccc(N(CCO)CCO)cc2Cl)c(Cl)c1	17.1	-1.5	46.5*	0.5	6.3	39.2
COC(=O)CSc1nnc(-c2ccc(S(=O)(=O)NCc3cccs3)cc2)o1	1.4	1.6	-0.7	2.0	-0.4	5.8
Cc1cc(C)cc(N(CCC#N)C(=O)COC(=O)CNC(=O)c2sc3ccccc3c2Cl)c1	-7.6	2.4	-17.1	0.5	11.8	-21.2
